Data on 16 molecules can be found in ChEMBL document CHEMBL1123419, “Synthesis and antiviral activity of sulfonamidobenzophenone oximes and sulfonamidobenzamides” (1986).

Converted amounts (≈) assume the structure as drawn.

The subject of one assay is Poliovirus 1. In words: microbe, parasite or virus in culture. Conditions: Enterovirus C; read-out: ED50 (the source's name). The format is functional.
The subject of a further assay is CV-1. In words: Chemotherapeutic index in CV-1 cells (chemotherapeutic index=50% cytotoxic dose/50% effective dose). Format: functional, Cercopithecidae. The method in brief:
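Index = 50% cytotoxic dose / 50% plaque-inhibition dose. For cytotoxicity, 200 cells/mL in suspension were mixed with 10% FBS MEM carrying serial compound dilutions and incubated 7 days at 37 °C under 5% CO2. Colonies were stained with 1% crystal violet and counted, and the 50% cytotoxic dose was read from the dose-response curve.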

In assay [1] the test system is Enterovirus. In words: Antiviral activity against rhinovirus 1A using plaque-inhibition assay. The format is functional. The note with it: read-out: ED50 (the source's name). The method in brief:
(§1)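 Plaque reduction: confluent monolayers were infected with 100-200 PFU. Hela (Ohio) cells were used for rhinoviruses 10 and 1A and coxsackieviruses B4 and A9, CV-1 for poliovirus type 1 Mahoney, and LLC-MK2 for enterovirus 70. Cells were overlaid with 2.0% agar in MEM plus 4% FBS containing serial compound concentrations. Incubation was 37 °C for polio/coxsackie and 33 °C for rhino/enterovirus, with a neutral red (0.004%) second overlay. ED50 was taken from the dose-response curve.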

Assay [2] concerns Enterovirus. In words: Antiviral activity against rhinovirus 10 using plaque-inhibition assay. Format: functional. The note with it: read-out: ED50 (the source's name). In a few lines: as §1
The test system of the next assay is LLC-MK2. In words: Antiviral activity was measured against LLC-MK2 cells injected with enterovirus 70. The format is functional, Cercopithecidae. In a few lines:
as §1

In assay [3] the test system is HeLa. In words: Antiviral activity was measured against Hela cells injected with rhinovirus 19. The format is functional, Homo sapiens. In a few lines:
(§2)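 Rhinovirus spectrum in Hela cells: infected cultures were kept 3 days at 33 °C, stained with crystal violet and examined microscopically for cytopathic effect. The end point was 50% inhibition.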

Assay [4] relates to HeLa. In words: Antiviral activity was measured against Hela cells injected with rhinovirus 1A. The format is functional, Homo sapiens. In a few lines: as §2
The test system of assay [5] is HeLa. In words: Antiviral activity was measured against Hela cells injected with rhinovirus 10. The format is functional, Homo sapiens. The method in brief: as §2
Assay [6] deals with HeLa. In words: Antiviral activity was measured against Hela cells injected with coxsackie virus type B4. Format: functional, Homo sapiens. In a few lines: as §1

For the molecule `CC(C)c1ccc(NC(=O)c2ccc(NS(=O)(=O)N(C)C)cc2)cc1`, the EC50 in the assay on Poliovirus 1 was found to be 0.21 µg/mL (≈ 0.581 µM); with Enterovirus [1], 0.1 µg/mL (≈ 0.277 µM). In the assay on CV-1, this molecule returned a Chemotherapeutic index of 10.
On the same counts, the results for `CCCCCc1ccc(NC(=O)c2ccc(NS(=O)(=O)N(C)C)cc2)cc1` are 0.32 µg/mL (≈ 0.822 µM), 0.51 µg/mL (≈ 1.31 µM) and 4.
Taken in the same sequence, the figures for `CCCc1ccc(NC(=O)c2ccc(NS(=O)(=O)N(C)C)cc2)cc1` were 0.16 µg/mL (≈ 0.443 µM), 0.15 µg/mL (≈ 0.415 µM) and 6.
Take `CN(C)S(=O)(=O)Nc1ccc(C(=O)Nc2ccc(C(F)(F)F)cc2)cc1`: the results for the EC50 in the assay with Poliovirus 1 and with Enterovirus [1] were 0.18 µg/mL (≈ 0.465 µM) and 0.17 µg/mL (≈ 0.439 µM), respectively. In the assay on CV-1, the Chemotherapeutic index amounted to 19.
Consider `CSc1ccc(/C(=N\O)c2cccc(NS(=O)(=O)N(C)C)c2)cc1`, for which the results for the EC50 in the assay on Enterovirus [2] and with Poliovirus 1 were 0.26 µg/mL (≈ 0.711 µM) and 0.32 µg/mL (≈ 0.876 µM), respectively. Further, the Chemotherapeutic index in the assay with CV-1 is recorded as 9.
On to `Cc1ccc(NC(=O)c2ccc(NS(=O)(=O)N(C)C)cc2)cc1`, for which the EC50 is 0.54 µg/mL (≈ 1.62 µM) in the assay on Poliovirus 1 and 0.38 µg/mL (≈ 1.14 µM) in the assay on Enterovirus [1]. Further, the Chemotherapeutic index with CV-1 is given as 370.
For `COc1ccc(/C(=N\O)c2cccc(NS(=O)(=O)N(C)C)c2)c(OC)c1`, the EC50 in the assay on Enterovirus [2] was determined as 0.89 µg/mL (≈ 2.35 µM); in the assay on Poliovirus 1, 1 µg/mL (≈ 2.64 µM). Besides, the Chemotherapeutic index in the assay with CV-1 was found to be 28.
On the same counts, the results for `Cc1ccc(/C(=N\O)c2cccc(NS(=O)(=O)N(C)C)c2)cc1` are 0.41 µg/mL (≈ 1.23 µM), 0.44 µg/mL (≈ 1.32 µM) and 86.
For `CCCCCCc1ccc(NC(=O)c2ccc(NS(=O)(=O)N(C)C)cc2)cc1`, the EC50 with Poliovirus 1 was determined as 0.16 µg/mL (≈ 0.396 µM); with Enterovirus [1], 0.24 µg/mL (≈ 0.595 µM). In the assay on CV-1, this molecule yielded a Chemotherapeutic index of 11.
In the case of `COCc1ccc(/C(=N\O)c2cccc(NS(=O)(=O)N(C)C)c2)cc1`, the EC50 with Enterovirus [2] stood at 0.36 µg/mL (≈ 0.991 µM); with Poliovirus 1, 0.25 µg/mL (≈ 0.688 µM). In addition, the Chemotherapeutic index with CV-1 stood at 28.
In the case of `CN(C)S(=O)(=O)Nc1ccc(C(=O)Nc2ccc(I)cc2)cc1`, the EC50 in the assay on Poliovirus 1 and in the assay with Enterovirus [1] was 0.3 µg/mL (≈ 0.674 µM) each time. The molecule further showed a Chemotherapeutic index in the assay on CV-1 of 5.
Turning to `CCc1ccc(NC(=O)c2ccc(NS(=O)(=O)N(C)C)cc2)cc1`, the EC50 in the assay with Poliovirus 1 is 0.36 µg/mL (≈ 1.04 µM); with Enterovirus [1], 0.2 µg/mL (≈ 0.576 µM). In the assay on CV-1, the Chemotherapeutic index was found to be 10.
Taken in the same sequence, the figures for `CN(C)S(=O)(=O)Nc1ccc(C(=O)Nc2ccc(Cl)cc2)cc1` were 0.5 µg/mL (≈ 1.41 µM), 0.32 µg/mL (≈ 0.904 µM) and 220.
In the case of `COc1ccc(/C(=N\O)c2cccc(NS(=O)(=O)N(C)C)c2)cc1`, the EC50 is 0.29 µg/mL (≈ 0.83 µM) in the assay on Enterovirus [2] and 0.26 µg/mL (≈ 0.744 µM) in the assay with Poliovirus 1. Also, the ED50 in the assay on LLC-MK2 came to 0.75 µg/mL (≈ 2.15 µM); with HeLa [3], 0.44 µg/mL (≈ 1.26 µM); with HeLa [4], 0.29 µg/mL (≈ 0.83 µM); in the assay on HeLa [5], 0.26 µg/mL (≈ 0.744 µM); with HeLa [6], 0.64 µg/mL (≈ 1.83 µM). In the assay on CV-1, the Chemotherapeutic index was 56.
Consider `CC(C)Cc1ccc(NC(=O)c2ccc(NS(=O)(=O)N(C)C)cc2)cc1`, for which the EC50 turned out to be 0.16 µg/mL (≈ 0.426 µM) in the assay on Poliovirus 1 and 0.13 µg/mL (≈ 0.346 µM) in the assay on Enterovirus [1]. In the assay with CV-1, this molecule registered a Chemotherapeutic index of 7.
Consider `CC(C)S(=O)(=O)n1c(N)nc2ccc(/C(=N\O)c3ccccc3)cc21` [ZINVIROXIME], for which the results for the EC50 in the assay with Enterovirus [2] and in the assay with Poliovirus 1 were 0.24 µg/mL (≈ 0.67 µM) and 0.14 µg/mL (≈ 0.391 µM), respectively. This molecule also yielded a Chemotherapeutic index with CV-1 of 61.
